Data published in ChEMBL document CHEMBL3992563, “Piperazines as nootropic agents: New derivatives of the potent cognition-enhancer DM235 carrying hydrophilic substituents” (Bioorg Med Chem, 2017).

Columns and labels:
Mus musculus [1] = assay: Cognition enhancing effect in ip dosed mouse assessed as reversal of scopolamine-induced amnesia treated 20 mins prior to training session followed by scopolamine challenge immediately after training session by passive avoidance test; format: functional; settings: read-out: MED
Mus musculus [2] = assay: Cognition enhancing effect in […] mouse assessed as reversal of scopolamine-induced amnesia by measuring difference between training session and retention session time at MED treated 20 mins prior to training session followed by scopolamine challenge immediately after training session by passive avoidance test
[3] = Half life in Sprague-Dawley rat plasma at 1 uM by LC-MS/MS analysis; format: ADME, cell-free
Outline: (§1)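 Analyte at 1 µM final in PBS or in plasma from male Sprague-Dawley rats (plasma stored at −80 °C), incubated at 37 °C. Sampled in triplicate at 0, 30, 60 and 120 min, then internal standard added. Quantified by ESI-positive LC-MS/MS in MRM mode (C18 column, formic acid/acetonitrile gradient) against calibration from 0–1.00 µM. Enalapril checked plasma hydrolytic activity; t1/2 extrapolated from concentration-time curves.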

[4] = Half life in PBS at 1 uM by LC-MS/MS analysis; format: physicochemical; outline: as §1
Mus musculus [5] = assay: Toxicity in sc dosed CD-1 albino mouse assessed as effect on spontaneous motility at cognition enhancing MED by hole-board test; format: organism-based; settings: in vivo
Mus musculus [6] = assay: (§2) Cognition enhancing effect in sc dosed CD-1 albino mouse assessed as reversal of scopolamine-induced amnesia treated 20 mins prior to training session followed by scopolamine challenge immediately after training session by passive avoidance test; format: functional; settings: CD-1, sc, read-out: MED
Outline: (§3)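 Mouse passive-avoidance test using a modified Jarvik–Kopp protocol. Drug in saline with 10% DMSO, given s.c. 20 min before training in a 1:10 dilution series up to 10 mg/kg. Scopolamine 1.5 mg/kg i.p. given right after the punishment/training session. Saline controls got an extra saline injection. Each value is the mean of 12–14 mice; the read-out is minimal effective dose.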

Mus musculus [7] = assay: Toxicity in sc dosed CD-1 albino mouse assessed as effect on motor co-ordination at cognition enhancing MED by rota rod test; format: organism-based; settings: in vivo
Mus musculus [8] = assay: Toxicity in sc dosed CD-1 albino mouse assessed as gross behavior abnormality at cognition enhancing MED; format: organism-based; settings: in vivo
Mus musculus [9] = assay: Potency index, ratio of piracetam MED to compound MED for cognition enhancing effect in sc dosed CD-1 albino mouse; format: functional
Mus musculus [10] = assay: as §2, with “amnesia by measuring difference between training session and retention session time at MED” for “amnesia”; format: functional; outline: as §3
[11] = Stability in Sprague-Dawley rat plasma assessed as parent compound remaining at 1 uM after 60 mins by LC-MS/MS analysis; format: ADME, cell-free; settings: read-out: Stability; outline: as §1
Plasma [12] = assay: Drug level in Sprague-Dawley rat plasma treated with (4-Acetyl-1-(4-fluorophenylsulfonyl)piperazin-2-yl)methyl acetate at 1 uM after 60 mins by LC-MS/MS analysis; format: ADME, cell-free; settings: 1 h; outline: as §1
[13] = Stability in Sprague-Dawley rat plasma assessed as parent compound remaining at 1 uM after 2 hrs by LC-MS/MS analysis; format: ADME, cell-free; settings: read-out: Stability; outline: as §1
Plasma [14] = assay: Drug metabolism in Sprague-Dawley rat plasma assessed as 1-(4-(4-Fluorophenylsulfonyl)-2-(hydroxymethyl)piperazin-1-yl)ethanone formation at 1 uM after 60 mins by LC-MS/MS analysis; format: ADME, cell-free; settings: 1 h; outline: as §1
Plasma [15] = assay: Drug level in Sprague-Dawley rat plasma treated with (4-Benzoyl-1-propionylpiperazin-2-yl)methyl acetate at 1 uM after 60 mins by LC-MS/MS analysis; format: ADME, cell-free; settings: 1 h; outline: as §1
Plasma [16] = assay: Drug metabolism in Sprague-Dawley rat plasma assessed as 1-(4-Benzoyl-3-(hydroxymethyl)piperazin-1-yl)propan-1-one formation at 1 uM after 60 mins by LC-MS/MS analysis; format: ADME, cell-free; settings: 1 h; outline: as §1
Plasma [17] = assay: Drug metabolism in Sprague-Dawley rat plasma assessed as 1-(4-(4-Fluorophenylsulfonyl)-3-(hydroxymethyl)piperazin-1-yl)ethanone formation at 1 uM after 60 mins by LC-MS/MS analysis; format: ADME, cell-free; settings: 1 h; outline: as §1
Plasma [18] = assay: Drug level in Sprague-Dawley rat plasma treated with (1-Acetyl-4-(4-fluorophenylsulfonyl)piperazin-2-yl)methyl acetate at 1 uM after 60 mins by LC-MS/MS analysis; format: ADME, cell-free; settings: 1 h; outline: as §1
Plasma [19] = assay: Drug level in Sprague-Dawley rat plasma treated with (1-Benzoyl-4-propionylpiperazin-2-yl)methyl acetate at 1 uM after 60 mins by LC-MS/MS analysis; format: ADME, cell-free; settings: 1 h; outline: as §1
Plasma [20] = assay: Drug metabolism in Sprague-Dawley rat plasma assessed as 1-(4-Benzoyl-2-(hydroxymethyl)piperazin-1-yl)propan-1-one formation at 1 uM after 60 mins by LC-MS/MS analysis; format: ADME, cell-free; settings: 1 h; outline: as §1

Compound	minimal effective dose (Mus musculus [1]) [mg/kg]	half-life at 1 µM [3] [min]	half-life at 1 µM [4] [min]	Activity (Mus musculus [5])	minimal effective dose (Mus musculus [6]) [mg/kg]	Activity (Mus musculus [7])	Activity (Mus musculus [8])	Ratio (Mus musculus [9])	Time (Mus musculus [10]) [s]	further results
CC(=O)N1CCN(S(=O)(=O)c2ccc(F)cc2)C(C)C1 (stereo not given)	0.1	–	–	–	–	–	–	–	–	Time (Mus musculus [2]): 82.6 s
CC(=O)N1CCN(S(=O)(=O)c2ccc(F)cc2)CC1C (stereo not given)	1	–	–	–	–	–	–	–	–	Time (Mus musculus [2]): 83.9 s
CCC(=O)N1CCN(C(=O)c2ccccc2)C(C)C1 (stereo not given)	0.1	–	–	–	–	–	–	–	–	Time (Mus musculus [2]): 60.2 s
CCC(=O)N1CCN(C(=O)c2ccccc2)CC1C (stereo not given)	> 10	–	–	–	–	–	–	–	–	–
CC(=O)N1CCN(S(=O)(=O)c2ccc(F)cc2)CC1	0.01	≥ 240	≥ 240	–	–	–	–	–	–	–
COCC1CN(S(=O)(=O)c2ccc(F)cc2)CCN1C(C)=O (stereo not given)	–	≥ 240	≥ 240	Non-Toxic	> 10	Non-Toxic	Non-Toxic	–	–	–
CCC(=O)N1CCN(C(=O)c2ccccc2)C(COC)C1 (stereo not given)	–	≥ 240	≥ 240	Non-Toxic	1	Non-Toxic	Non-Toxic	3 - 300	73.4	–
CCC(=O)N1CCN(C(=O)c2ccccc2)[C@H](CO)C1	–	–	–	–	1	–	–	–	58.8	–
CCOC(=O)C1CN(S(=O)(=O)c2ccc(F)cc2)CCN1C(C)=O (stereo not given)	–	37	≥ 240	Non-Toxic	1	Non-Toxic	Non-Toxic	3 - 300	50.1	remaining at 1 h, 1 µM [11]: < 50%
CCC(=O)N1CCN(C(=O)c2ccccc2)CC1COC (stereo not given)	–	≥ 240	≥ 240	Non-Toxic	10	Non-Toxic	Non-Toxic	3 - 300	79.7	–
CC(=O)N1CCN(S(=O)(=O)c2ccc(F)cc2)C(CO)C1 (stereo not given)	–	≥ 240	≥ 240	Non-Toxic	1	Non-Toxic	Non-Toxic	3 - 300	66.2	Drug metabolism (Plasma [12]): Metabolite_Detected
CC(=O)OCC1CN(S(=O)(=O)c2ccc(F)cc2)CCN1C(C)=O (stereo not given)	–	30	≥ 240	Non-Toxic	> 10	Non-Toxic	Non-Toxic	–	–	remaining at 2 h, 1 µM [13]: ≤ 10%; Drug metabolism (Plasma [14]): Metabolite_Detected
CC(=O)OC[C@H]1CN(C(C)=O)CCN1S(=O)(=O)c1ccc(F)cc1	–	–	–	–	1	–	–	–	70.6	–
CCC(=O)N1CCN(C(=O)c2ccccc2)CC1CO (stereo not given)	–	≥ 240	≥ 240	Non-Toxic	10	Non-Toxic	Non-Toxic	3 - 300	72.7	Drug metabolism (Plasma [15]): Metabolite_Detected
COCC1CN(C(C)=O)CCN1S(=O)(=O)c1ccc(F)cc1 (stereo not given)	–	≥ 240	≥ 240	Non-Toxic	1	Non-Toxic	Non-Toxic	3 - 300	76.5	–
CCOC(=O)C1CN(C(=O)CC)CCN1C(=O)c1ccccc1 (stereo not given)	–	26	≥ 240	Non-Toxic	1	Non-Toxic	Non-Toxic	3 - 300	56.6	remaining at 1 h, 1 µM [11]: < 50%
CCOC(=O)C1CN(C(=O)c2ccccc2)CCN1C(=O)CC (stereo not given)	–	12	≥ 240	Non-Toxic	1	Non-Toxic	Non-Toxic	3 - 300	51.1	remaining at 1 h, 1 µM [11]: < 50%
CCC(=O)N1CCN(C(=O)c2ccccc2)[C@@H](CO)C1	–	–	–	–	1	–	–	–	55	–
CCC(=O)N1CCN(C(=O)c2ccccc2)C(COC(C)=O)C1 (stereo not given)	–	100	≥ 240	Non-Toxic	> 10	Non-Toxic	Non-Toxic	–	–	remaining at 2 h, 1 µM [13]: 50%; Drug metabolism (Plasma [16]): Metabolite_Detected
CC(=O)OCC1CN(C(C)=O)CCN1S(=O)(=O)c1ccc(F)cc1 (stereo not given)	–	29	≥ 240	Non-Toxic	0.1	Non-Toxic	Non-Toxic	3 - 300	56.8	Drug metabolism (Plasma [17]): Metabolite_Detected; remaining at 2 h, 1 µM [13]: ≤ 10%
CC(=O)N1CCN(S(=O)(=O)c2ccc(F)cc2)CC1CO (stereo not given)	–	≥ 240	≥ 240	Non-Toxic	10	Non-Toxic	Non-Toxic	3 - 300	48	Drug metabolism (Plasma [18]): Metabolite_Detected
CC(=O)OC[C@@H]1CN(C(C)=O)CCN1S(=O)(=O)c1ccc(F)cc1	–	–	–	–	1	–	–	–	64.5	–
CCC(=O)N1CCN(C(=O)c2ccccc2)C(CO)C1 (stereo not given)	–	≥ 240	≥ 240	Non-Toxic	0.1	Non-Toxic	Non-Toxic	3 - 300	52.6	Drug metabolism (Plasma [19]): Metabolite_Detected
CCC(=O)N1CCN(C(=O)c2ccccc2)CC1COC(C)=O (stereo not given)	–	154	≥ 240	Non-Toxic	1	Non-Toxic	Non-Toxic	3 - 300	62.2	Drug metabolism (Plasma [20]): Metabolite_Detected; remaining at 2 h, 1 µM [13]: 60%
CCOC(=O)C1CN(C(C)=O)CCN1S(=O)(=O)c1ccc(F)cc1 (stereo not given)	–	21	≥ 240	Non-Toxic	0.1	Non-Toxic	Non-Toxic	3 - 300	55.7	remaining at 1 h, 1 µM [11]: < 50%
CCOC(=O)[C@H](CCc1ccccc1)N[C@@H](C)C(=O)N1CCC[C@H]1C(=O)O [ENALAPRIL]	–	94	≥ 240	–	–	–	–	–	–	–
NC(=O)CN1CCCC1=O [PIRACETAM]	30	–	–	–	–	–	–	–	–	Time (Mus musculus [2]): 82.4 s
CC(=O)NC1CCN(S(=O)(=O)c2ccc(F)cc2)CC1 [SAPUNIFIRAM]	0.01	–	–	–	–	–	–	–	–	–
CCC(=O)N1CCN(C(=O)c2ccccc2)CC1 [SUNIFIRAM]	0.001	≥ 240	≥ 240	–	–	–	–	–	–	–
O=C1CCC2CN(S(=O)(=O)c3ccc(F)cc3)CCN12 (stereo not given) [UNIFIRAM]	0.001	–	–	–	–	–	–	–	–	–
